Experimental data from ChEMBL document CHEMBL5678798 (Clin Cancer Res, 2009).
Activity calls are given as the source filed them. The calls are words filed in the database; no cut-off is given here.

What was measured:
[1] = target: Fibroblast growth factor receptor 4 (Homo sapiens) (UniProt P22455); assay: Inhibition of N-terminal His6-tagged recombinant human FGFR4 (442 to 755 residues) expressed in baculovirus infected Sf21 cells at 3 uM by filter binding assay relative to control
[2] = target: Phosphatidylinositol 4,5-bisphosphate 3-kinase catalytic subunit beta isoform (Homo sapiens, UniProt P42338); assay: Inhibition of PI3Kbeta (unknown origin)
[3] = target: PAS domain-containing serine/threonine-protein kinase (Homo sapiens, UniProt Q96RG2); assay: Inhibition of human PASK by filter binding assay
[4] = target: Dual specificity mitogen-activated protein kinase kinase 6 (Homo sapiens) (UniProt P52564); assay: Inhibition of N-terminal maltose binding protein-tagged human MKK6 (4 to end residues) expressed in Escherichia coli at 3 uM by filter binding assay relative to control
Insulin receptor = Insulin receptor (Homo sapiens, UniProt P06213); assay: Inhibition of N-terminal His6-tagged recombinant human IR (1005 to 1310 residues) expressed in baculovirus infected Sf21 cells by filter binding assay
Chain of Insulin receptor (P06213 28-758 limits assumed): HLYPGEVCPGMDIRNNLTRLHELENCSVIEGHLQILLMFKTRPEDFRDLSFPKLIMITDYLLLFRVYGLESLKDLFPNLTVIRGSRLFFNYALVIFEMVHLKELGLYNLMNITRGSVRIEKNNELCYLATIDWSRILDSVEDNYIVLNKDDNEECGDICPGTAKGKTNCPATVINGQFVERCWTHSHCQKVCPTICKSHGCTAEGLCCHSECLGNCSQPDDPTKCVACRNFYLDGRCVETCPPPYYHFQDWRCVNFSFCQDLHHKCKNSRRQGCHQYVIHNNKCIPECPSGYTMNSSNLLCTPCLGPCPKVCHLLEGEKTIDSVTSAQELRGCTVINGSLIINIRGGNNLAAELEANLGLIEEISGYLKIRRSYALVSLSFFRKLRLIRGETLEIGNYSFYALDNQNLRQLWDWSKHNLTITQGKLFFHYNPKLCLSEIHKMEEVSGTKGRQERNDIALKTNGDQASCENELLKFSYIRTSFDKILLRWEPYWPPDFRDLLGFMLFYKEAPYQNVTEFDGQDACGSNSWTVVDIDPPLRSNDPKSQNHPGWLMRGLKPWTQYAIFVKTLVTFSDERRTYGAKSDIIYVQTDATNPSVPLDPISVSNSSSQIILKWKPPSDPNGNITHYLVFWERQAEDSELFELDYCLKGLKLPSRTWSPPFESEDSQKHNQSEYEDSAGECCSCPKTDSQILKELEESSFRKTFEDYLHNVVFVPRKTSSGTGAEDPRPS
Chain of Insulin receptor (P06213 763-1382 limits assumed): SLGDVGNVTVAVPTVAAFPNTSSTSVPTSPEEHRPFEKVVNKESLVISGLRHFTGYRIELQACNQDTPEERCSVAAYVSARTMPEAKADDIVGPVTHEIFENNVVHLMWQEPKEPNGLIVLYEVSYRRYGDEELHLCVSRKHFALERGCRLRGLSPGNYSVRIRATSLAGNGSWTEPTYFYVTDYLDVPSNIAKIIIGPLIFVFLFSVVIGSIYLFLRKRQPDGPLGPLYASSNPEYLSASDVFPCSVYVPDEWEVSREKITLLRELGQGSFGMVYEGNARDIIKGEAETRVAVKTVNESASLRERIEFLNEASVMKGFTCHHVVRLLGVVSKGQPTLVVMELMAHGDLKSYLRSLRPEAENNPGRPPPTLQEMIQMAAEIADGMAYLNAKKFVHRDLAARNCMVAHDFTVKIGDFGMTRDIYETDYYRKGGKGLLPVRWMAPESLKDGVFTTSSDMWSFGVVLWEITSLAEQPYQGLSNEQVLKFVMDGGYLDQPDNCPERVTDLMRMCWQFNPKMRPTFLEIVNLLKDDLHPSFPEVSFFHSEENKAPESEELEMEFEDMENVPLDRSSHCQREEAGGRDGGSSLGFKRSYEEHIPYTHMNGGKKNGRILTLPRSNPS

MDA-MB-468 = assay: Antiproliferative activity against human MDA-MB-468 cells assessed as reduction in cell viability after 72 hrs by CellTiter-Glo assay; type: functional, cell-based; settings: MDA-MB-468, 72 h
Outline: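 Cells seeded in 96-well plates, left overnight at 37°C, then exposed to a range of test concentrations for 72 h. Viability read by CellTiter-Glo luminescence; IC50 from four-parameter curve fit. Lines kept at 37°C, 5% CO2, in recommended growth medium.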

[5] = target: Mitogen-activated protein kinase 11 (Homo sapiens) (UniProt Q15759); assay: Inhibition of N-terminal GST fusion protein corresponding to full-length human SAPK2b expressed in Escherichia coli at 3 uM by filter binding assay relative to control
Chain of Mitogen-activated protein kinase 11 (Homo sapiens) (Q15759 whole entry, the tested form may be a part): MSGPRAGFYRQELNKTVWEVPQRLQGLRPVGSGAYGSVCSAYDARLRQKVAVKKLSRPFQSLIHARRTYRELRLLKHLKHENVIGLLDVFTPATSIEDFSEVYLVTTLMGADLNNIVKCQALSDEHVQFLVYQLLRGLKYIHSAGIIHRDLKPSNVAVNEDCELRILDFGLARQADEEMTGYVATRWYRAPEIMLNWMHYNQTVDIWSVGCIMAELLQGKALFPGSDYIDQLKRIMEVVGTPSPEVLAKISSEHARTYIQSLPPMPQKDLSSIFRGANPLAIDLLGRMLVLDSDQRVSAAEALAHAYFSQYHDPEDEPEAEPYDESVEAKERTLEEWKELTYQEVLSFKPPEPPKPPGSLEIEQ
Outline: (§1)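 Outsourced single-concentration screen in a commercial panel of 233 protein kinases, run as radiometric filter-binding activity assays. Test agent was tested at 0.3 or 3 µmol/L, as given in each line, from a 10 mmol/L DMSO stock. Activity is expressed as percent inhibition relative to control.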

[6] = target: Macrophage-stimulating protein receptor (Homo sapiens) (UniProt Q04912); assay: Inhibition of N-terminal GST-tagged recombinant human Ron (983 to end residues) expressed in baculovirus infected Sf21 cells at 0.3 uM by filter binding assay relative to control; outline: as §1
[7] = target: Fibroblast growth factor receptor 4 (Homo sapiens) (UniProt P22455); assay: Inhibition of N-terminal His6-tagged recombinant human FGFR4 (442 to 755 residues) expressed in baculovirus infected Sf21 cells at 0.3 uM by filter binding assay relative to control
[8] = target: Protein kinase C iota type (Homo sapiens) (UniProt P41743); assay: Inhibition of N-terminal His6-tagged recombinant full-length human PKCiota expressed in Sf21 cells at 3 uM by filter binding assay relative to control; outline: as §1
Chain of Protein kinase C iota type (Homo sapiens) (P41743 whole entry): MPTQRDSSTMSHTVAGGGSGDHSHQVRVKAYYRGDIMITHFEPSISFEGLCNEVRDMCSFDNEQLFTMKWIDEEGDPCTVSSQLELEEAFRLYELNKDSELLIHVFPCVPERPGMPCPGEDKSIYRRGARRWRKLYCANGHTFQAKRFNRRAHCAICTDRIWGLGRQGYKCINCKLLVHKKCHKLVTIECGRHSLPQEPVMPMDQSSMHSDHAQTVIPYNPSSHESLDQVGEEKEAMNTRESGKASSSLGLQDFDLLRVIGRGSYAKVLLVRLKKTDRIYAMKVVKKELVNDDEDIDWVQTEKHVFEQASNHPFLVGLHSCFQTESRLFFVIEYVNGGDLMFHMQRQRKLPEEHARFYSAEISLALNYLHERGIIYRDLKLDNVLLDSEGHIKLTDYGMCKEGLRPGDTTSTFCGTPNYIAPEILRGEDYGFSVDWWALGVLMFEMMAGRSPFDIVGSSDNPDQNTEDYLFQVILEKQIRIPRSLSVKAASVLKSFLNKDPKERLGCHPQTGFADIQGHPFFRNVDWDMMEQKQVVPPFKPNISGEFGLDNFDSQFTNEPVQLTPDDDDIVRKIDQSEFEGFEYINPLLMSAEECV

[9] = target: Insulin receptor (Mus musculus) (UniProt P15208); settings: CD-1, dose 30.0 mg/kg, route po, time 21.0 day
[10] = target: Protein kinase C alpha type (Homo sapiens) (UniProt P17252); assay: Inhibition of N-terminal His6 tagged recombinant full-length human PKCalpha expressed in baculovirus infected Sf21 cells at 3 uM by filter binding assay relative to control; outline: as §1
[11] = target: Casein kinase I isoform gamma-3 (Homo sapiens, UniProt Q9Y6M4); assay: Inhibition of N-terminal 6His-tagged recombinant human CK1gamma3 (1 to 330 residues) expressed in baculovirus infected Sf21 cells by filter binding assay
Chain of Casein kinase I isoform gamma-3 (Q9Y6M4 whole entry, the tested form may be a part, canonical isoform): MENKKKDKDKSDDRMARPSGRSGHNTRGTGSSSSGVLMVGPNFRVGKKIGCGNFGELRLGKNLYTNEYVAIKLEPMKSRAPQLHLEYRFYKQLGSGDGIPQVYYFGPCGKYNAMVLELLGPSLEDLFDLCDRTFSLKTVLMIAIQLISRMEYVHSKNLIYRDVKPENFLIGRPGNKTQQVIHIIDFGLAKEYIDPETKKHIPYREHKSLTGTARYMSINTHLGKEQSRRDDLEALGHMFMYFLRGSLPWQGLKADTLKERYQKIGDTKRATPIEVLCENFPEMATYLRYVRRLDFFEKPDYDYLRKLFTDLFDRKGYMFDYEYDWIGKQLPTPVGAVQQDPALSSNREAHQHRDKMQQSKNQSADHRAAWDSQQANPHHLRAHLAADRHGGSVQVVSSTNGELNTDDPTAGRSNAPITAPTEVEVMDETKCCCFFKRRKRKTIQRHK

[12] = target: Tyrosine-protein kinase JAK2 (Homo sapiens, UniProt O60674); assay: Inhibition of JAK2 (unknown origin)
[13] = target: Serine/threonine-protein kinase DCLK2 (Homo sapiens) (UniProt Q8N568); assay: Inhibition of N-terminal 6His-tagged recombinant human DCAMKL2 (376 to end residues) expressed in baculovirus infected Sf21 cells at 3 uM by filter binding assay relative to control; outline: as §1
Chain of Serine/threonine-protein kinase DCLK2 (Homo sapiens) (Q8N568 whole entry): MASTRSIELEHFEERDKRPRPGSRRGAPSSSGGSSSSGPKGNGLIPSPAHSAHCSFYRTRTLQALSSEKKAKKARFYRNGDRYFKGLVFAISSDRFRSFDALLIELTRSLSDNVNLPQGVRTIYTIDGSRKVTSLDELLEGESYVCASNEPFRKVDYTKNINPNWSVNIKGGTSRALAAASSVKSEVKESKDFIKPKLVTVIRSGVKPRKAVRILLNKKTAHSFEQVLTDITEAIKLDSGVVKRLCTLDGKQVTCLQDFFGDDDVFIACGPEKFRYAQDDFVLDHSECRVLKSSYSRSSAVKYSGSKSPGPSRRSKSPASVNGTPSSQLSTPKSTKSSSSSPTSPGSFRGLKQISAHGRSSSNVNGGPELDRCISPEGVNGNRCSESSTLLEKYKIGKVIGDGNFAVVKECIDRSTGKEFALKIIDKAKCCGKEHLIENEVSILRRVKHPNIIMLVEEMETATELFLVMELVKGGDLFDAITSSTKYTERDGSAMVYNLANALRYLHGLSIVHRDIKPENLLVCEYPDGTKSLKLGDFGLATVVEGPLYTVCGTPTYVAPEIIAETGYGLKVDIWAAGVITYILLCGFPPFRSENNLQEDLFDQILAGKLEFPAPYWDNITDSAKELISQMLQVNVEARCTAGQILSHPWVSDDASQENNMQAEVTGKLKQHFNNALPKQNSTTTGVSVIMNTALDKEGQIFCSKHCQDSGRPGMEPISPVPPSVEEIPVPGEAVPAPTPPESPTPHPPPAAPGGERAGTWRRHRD

Chain of Fibroblast growth factor receptor 4 (Homo sapiens) (P22455 22-802 limits assumed): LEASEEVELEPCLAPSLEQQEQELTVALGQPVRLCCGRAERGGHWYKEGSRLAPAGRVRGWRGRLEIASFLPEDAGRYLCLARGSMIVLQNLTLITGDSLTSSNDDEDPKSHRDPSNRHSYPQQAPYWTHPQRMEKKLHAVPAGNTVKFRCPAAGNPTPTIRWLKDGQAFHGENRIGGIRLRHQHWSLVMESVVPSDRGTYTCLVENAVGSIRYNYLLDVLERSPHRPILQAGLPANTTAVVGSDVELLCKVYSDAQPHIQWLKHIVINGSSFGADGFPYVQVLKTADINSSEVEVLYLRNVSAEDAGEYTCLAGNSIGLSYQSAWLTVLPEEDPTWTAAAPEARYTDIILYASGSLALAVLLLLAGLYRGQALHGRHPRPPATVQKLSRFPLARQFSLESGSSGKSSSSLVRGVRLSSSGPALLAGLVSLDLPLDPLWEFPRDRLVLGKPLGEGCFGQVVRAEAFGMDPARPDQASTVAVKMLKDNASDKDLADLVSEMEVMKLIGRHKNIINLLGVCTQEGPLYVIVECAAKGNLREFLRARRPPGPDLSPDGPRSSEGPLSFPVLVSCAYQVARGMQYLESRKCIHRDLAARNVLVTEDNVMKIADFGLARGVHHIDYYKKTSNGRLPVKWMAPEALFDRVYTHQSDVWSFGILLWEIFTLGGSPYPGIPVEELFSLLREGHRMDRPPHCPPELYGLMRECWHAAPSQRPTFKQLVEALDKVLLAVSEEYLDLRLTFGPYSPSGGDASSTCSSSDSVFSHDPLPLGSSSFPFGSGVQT

Structure (SMILES): CCc1cc(Nc2nccc(-c3c(-c4ccc(OC)c(C(=O)Nc5c(F)cccc5F)c4)nc4ccccn34)n2)c(OC)cc1N1CCC(N2CCN(S(C)(=O)=O)CC2)CC1
- inhibition [1]: 29%
- IC50 [2]: > 10 µM
- IC50 [3]: 4.34 µM
- inhibition [4]: 0%
- IC50 (Insulin receptor): 0.074 µM
- IC50 (MDA-MB-468): > 20 µM
- inhibition [5]: 11%
- inhibition [6]: -8%
- inhibition [7]: 21%
- inhibition [8]: 0%
- inhibition [9]: inactive
- inhibition [10]: 1%
- IC50 [11]: > 10 µM
- IC50 [12]: > 16 µM
- inhibition [13]: 0%
